Test system: HEK-293T
Experiment: Multiplex assay against HEK293T;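 as to Population Tubulin-Different-Phenotype (%): share of the cells with healthy nuclei that show this phenotype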
Assay type: toxicity, cell-based
Details: human
Procedure, shortened: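 Live cells were stained at seeding with Hoechst33342, BioTracker Green Microtubule Cytoskeleton Dye, MitoTracker Red and Annexin V Alexa Fluor 680. Following compound addition, they were imaged on a CQ1 microscope at 37°C and 5% CO2 and gated by CellPathfinder machine learning into Hoechst high-intensity objects or normal cells, with normal cells split into healthy, pyknosed or fragmented nuclei and pyknosed cells into mitotic or apoptotic. Tubulin, mitochondrial-mass and membrane-permeability phenotypes are per cents of healthy-nucleus cells.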

[1] = 12 h, 1 µM, compound concentration 1 uM, replicate 1
[2] = 12 h, 1 µM, compound concentration 1 uM, replicate 2
[3] = 12 h, 10 µM, compound concentration 10 uM, replicate 1
[4] = 12 h, 10 µM, compound concentration 10 uM, replicate 2
[5] = 24 h, 1 µM, compound concentration 1 uM, replicate 1
[6] = 24 h, 1 µM, compound concentration 1 uM, replicate 2
[7] = 24 h, 10 µM, compound concentration 10 uM, replicate 1
[8] = 24 h, 10 µM, compound concentration 10 uM, replicate 2
[9] = 48 h, 1 µM, compound concentration 1 uM, replicate 1
[10] = 48 h, 1 µM, compound concentration 1 uM, replicate 2
[11] = 48 h, 10 µM, compound concentration 10 uM, replicate 1
[12] = 48 h, 10 µM, compound concentration 10 uM, replicate 2

Nc1nc2c(c(N3CCNCC3)n1)CCC1=C2[C@@H]2CCCC[C@@H]2O1
Population Apoptotic (%) [1]: 34% | Population Fragmented Nuclei (%) [1]: 7% | Population Hoechst High Intensity Objects (%) [1]: 10% | Population Membrane Permeable-Phenotype (%) [1]: 3% | Population Mitochondria Different-Phenotype (%) [1]: 82% | Population Mitotic Cells (%) [1]: 65% | Population Normal (%) [1]: 89% | Population Pyknosed Nuclei (%) [1]: 50% | Population Tubulin-Different-Phenotype (%) [1]: 48% | Total Cell Count [1]: 236 | Population Apoptotic (%) [2]: 21% | Population Fragmented Nuclei (%) [2]: 4% | Population Healthy Nuclei (%) [2]: 41% | Population Hoechst High Intensity Objects (%) [2]: 4% | Population Membrane Permeable-Phenotype (%) [2]: 6% | Population Mitochondria Different-Phenotype (%) [2]: 33% | Population Mitotic Cells (%) [2]: 78% | Population Normal (%) [2]: 95% | Population Pyknosed Nuclei (%) [2]: 53% | Population Tubulin-Different-Phenotype (%) [2]: 25% | Total Cell Count [2]: 217 | Population Apoptotic (%) [3]: 76% | Population Fragmented Nuclei (%) [3]: 7% | Population Healthy Nuclei (%) [3]: 33% | Population Hoechst High Intensity Objects (%) [3]: 15% | Population Membrane Permeable-Phenotype (%) [3]: 4% | Population Mitochondria Different-Phenotype (%) [3]: 97% | Population Mitotic Cells (%) [3]: 23% | Population Normal (%) [3]: 84% | Population Pyknosed Nuclei (%) [3]: 59% | Population Tubulin-Different-Phenotype (%) [3]: 98% | Total Cell Count [3]: 238 | Population Apoptotic (%) [4]: 58% | Population Fragmented Nuclei (%) [4]: 5% | Population Healthy Nuclei (%) [4]: 32% | Population Hoechst High Intensity Objects (%) [4]: 7% | Population Membrane Permeable-Phenotype (%) [4]: 1% | Population Mitochondria Different-Phenotype (%) [4]: 88% | Population Mitotic Cells (%) [4]: 41% | Population Normal (%) [4]: 92% | Population Pyknosed Nuclei (%) [4]: 61% | Population Tubulin-Different-Phenotype (%) [4]: 95% | Total Cell Count [4]: 200 | Population Apoptotic (%) [5]: 49% | Population Fragmented Nuclei (%) [5]: 12% | Population Healthy Nuclei (%) [5]: 59% | Population Hoechst High Intensity Objects (%) [5]: 10% | Population Membrane Permeable-Phenotype (%) [5]: 1% | Population Mitochondria Different-Phenotype (%) [5]: 70% | Population Mitotic Cells (%) [5]: 50% | Population Normal (%) [5]: 89% | Population Pyknosed Nuclei (%) [5]: 28% | Population Tubulin-Different-Phenotype (%) [5]: 47% | Total Cell Count [5]: 298 | Population Apoptotic (%) [6]: 18% | Population Fragmented Nuclei (%) [6]: 8% | Population Hoechst High Intensity Objects (%) [6]: 3% | Population Membrane Permeable-Phenotype (%) [6]: 2% | Population Mitochondria Different-Phenotype (%) [6]: 29% | Population Mitotic Cells (%) [6]: 81% | Population Normal (%) [6]: 96% | Population Pyknosed Nuclei (%) [6]: 32% | Population Tubulin-Different-Phenotype (%) [6]: 29% | Total Cell Count [6]: 264 | Population Apoptotic (%) [7]: 80% | Population Fragmented Nuclei (%) [7]: 8% | Population Healthy Nuclei (%) [7]: 40% | Population Hoechst High Intensity Objects (%) [7]: 27% | Population Membrane Permeable-Phenotype (%) [7]: 0% | Population Mitotic Cells (%) [7]: 19% | Population Normal (%) [7]: 72% | Population Pyknosed Nuclei (%) [7]: 51% | Population Tubulin-Different-Phenotype (%) [7]: 95% | Total Cell Count [7]: 241 | Population Apoptotic (%) [8]: 81% | Population Fragmented Nuclei (%) [8]: 3% | Population Healthy Nuclei (%) [8]: 42% | Population Hoechst High Intensity Objects (%) [8]: 16% | Population Membrane Permeable-Phenotype (%) [8]: 2% | Population Mitochondria Different-Phenotype (%) [8]: 100% | Population Mitotic Cells (%) [8]: 18% | Population Normal (%) [8]: 83% | Population Pyknosed Nuclei (%) [8]: 54% | Population Tubulin-Different-Phenotype (%) [8]: 100% | Total Cell Count [8]: 190 | Population Apoptotic (%) [9]: 36% | Population Healthy Nuclei (%) [9]: 79% | Population Hoechst High Intensity Objects (%) [9]: 7% | Population Membrane Permeable-Phenotype (%) [9]: 1% | Population Mitochondria Different-Phenotype (%) [9]: 25% | Population Mitotic Cells (%) [9]: 63% | Population Normal (%) [9]: 92% | Population Pyknosed Nuclei (%) [9]: 11% | Population Tubulin-Different-Phenotype (%) [9]: 26% | Total Cell Count [9]: 532 | Population Apoptotic (%) [10]: 12% | Population Fragmented Nuclei (%) [10]: 8% | Population Healthy Nuclei (%) [10]: 76% | Population Hoechst High Intensity Objects (%) [10]: 4% | Population Membrane Permeable-Phenotype (%) [10]: 9% | Population Mitochondria Different-Phenotype (%) [10]: 12% | Population Mitotic Cells (%) [10]: 87% | Population Normal (%) [10]: 95% | Population Pyknosed Nuclei (%) [10]: 14% | Population Tubulin-Different-Phenotype (%) [10]: 35% | Total Cell Count [10]: 420 | Population Apoptotic (%) [11]: 66% | Population Fragmented Nuclei (%) [11]: 12% | Population Healthy Nuclei (%) [11]: 48% | Population Hoechst High Intensity Objects (%) [11]: 45% | Population Membrane Permeable-Phenotype (%) [11]: 1% | Population Mitochondria Different-Phenotype (%) [11]: 93% | Population Mitotic Cells (%) [11]: 33% | Population Normal (%) [11]: 54% | Population Pyknosed Nuclei (%) [11]: 39% | Population Tubulin-Different-Phenotype (%) [11]: 96% | Total Cell Count [11]: 288 | Population Apoptotic (%) [12]: 74% | Population Fragmented Nuclei (%) [12]: 7% | Population Healthy Nuclei (%) [12]: 54% | Population Hoechst High Intensity Objects (%) [12]: 37% | Population Membrane Permeable-Phenotype (%) [12]: 2% | Population Mitochondria Different-Phenotype (%) [12]: 90% | Population Mitotic Cells (%) [12]: 25% | Population Normal (%) [12]: 62% | Population Pyknosed Nuclei (%) [12]: 37% | Population Tubulin-Different-Phenotype (%) [12]: 91% | Total Cell Count [12]: 217

From ChEMBL document CHEMBL4689842, “EUbOPEN Chemogenomics Library wave 1” (2021)
